TRPC4 act: activators of mouse TRPC4 channel, primary screen, Fluo4 calcium, HEK293 TRPC4beta/mu-opioid cells. Fluo4 calcium fluorescence; stronger effect = higher value. Short transient receptor potential channel 4 (Mus musculus), Q9QUQ5. B-score at 10 µM. hit rate 0.49% among 310,000;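 active = B-score above 5 SD of library B-scores, and initial fluorescence ratio not above library mean plus 5 SD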;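 also: positive B-score marks a calcium rise read as TRPC4 activation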
Target sequence (Q9QUQ5 whole entry, looked up): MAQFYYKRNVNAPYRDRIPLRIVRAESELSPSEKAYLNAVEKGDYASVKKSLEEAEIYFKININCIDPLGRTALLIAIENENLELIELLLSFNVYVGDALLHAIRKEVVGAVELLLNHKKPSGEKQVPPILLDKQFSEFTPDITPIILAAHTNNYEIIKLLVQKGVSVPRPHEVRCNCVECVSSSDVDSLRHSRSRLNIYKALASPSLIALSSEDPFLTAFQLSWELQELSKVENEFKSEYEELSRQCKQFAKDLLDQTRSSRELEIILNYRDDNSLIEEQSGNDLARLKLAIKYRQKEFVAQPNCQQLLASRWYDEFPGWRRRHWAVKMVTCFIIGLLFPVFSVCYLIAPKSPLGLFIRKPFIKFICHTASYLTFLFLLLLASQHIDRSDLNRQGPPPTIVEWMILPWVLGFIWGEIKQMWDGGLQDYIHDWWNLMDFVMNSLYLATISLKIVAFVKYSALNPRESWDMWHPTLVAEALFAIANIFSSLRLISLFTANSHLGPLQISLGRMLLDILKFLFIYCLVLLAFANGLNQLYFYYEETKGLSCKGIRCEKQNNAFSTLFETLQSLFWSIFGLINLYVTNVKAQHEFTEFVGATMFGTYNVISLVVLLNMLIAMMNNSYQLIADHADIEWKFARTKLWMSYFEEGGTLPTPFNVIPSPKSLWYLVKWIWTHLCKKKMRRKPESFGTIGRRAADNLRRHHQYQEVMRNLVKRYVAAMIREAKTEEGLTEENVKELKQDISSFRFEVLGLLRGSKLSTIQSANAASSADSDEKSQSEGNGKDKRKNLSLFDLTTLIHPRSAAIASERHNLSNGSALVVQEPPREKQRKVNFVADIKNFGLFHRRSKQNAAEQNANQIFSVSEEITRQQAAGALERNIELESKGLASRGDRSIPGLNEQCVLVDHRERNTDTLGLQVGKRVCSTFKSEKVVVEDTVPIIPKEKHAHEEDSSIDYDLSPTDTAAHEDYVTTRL
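Material: HEK293 stable line with TRPC4beta plus mu-opioid receptor; technique: Fluo4 calcium-sensitive dye fluorescence, kinetic, 1 Hz baseline; timing: Fluo4 dye loading 45 min at room temperature, 110 s recording; controls: assay buffer as low control, maximal DAMGO as high control; read-out: integrated baseline-normalised fluorescence ratio, converted to per-well B score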
TRPC4 potent: positive allosteric modulators of TRPC4, primary screen, cell-based, mouse TRPC4beta, HEK293 mu-opioid, Fluo-4 calcium; hit rate 0.42% among 310,000; Short transient receptor potential channel 4 (Mus musculus), Q9QUQ5; B-score at 10 µM; DAMGO EC20, Fluo-4 Ca2+ flux; stronger effect = higher value;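 active = B-score of calcium response area above 5 SD of library B-scores, with initial fluorescence ratio within 5 SD of library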;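 also: B-score of integrated fluorescence ratio over time as area under calcium response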
TRPC4 block: inhibitors of mouse TRPC4 channel, primary screen, Fluo4 calcium, HEK293 TRPC4beta/mu-opioid cells. Short transient receptor potential channel 4 (Mus musculus), Q9QUQ5. hit rate 0.39% among 300,000. B-score at 10 µM. AID 2247, 2010. DAMGO-evoked Fluo4 calcium flux; stronger effect = lower value;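 active = B-score over 3 SD under the library average, no early fluorescence shift, positive overall ratio signal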
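Assay system: Stable TRPC4beta/mu-opioid receptor HEK293 cells | Reagent: DAMGO in two steps, submaximal then maximal | Compound dosing: Single concentration per test compound | Signal: Fluo4 Ca2+ flux fluorescence | Evaluation: Per-well B score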
TRPC6 inhibitor: mouse TRPC6 channel inhibitors, primary screen, cell-based, HEK293, membrane potential dye; B-score at 10 µM; ACh-evoked depolarization; stronger effect = lower value; hit rate 1.1% among 310,000;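 active = B-score under library mean minus 3 SD, initial fluorescence not abnormally high, positive integrated signal ratio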;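 also: B-score derived from integrated fluorescence ratio over the kinetic read; more negative B-score means stronger inhibition of depolarization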
Kir21 inh: inhibitors of mouse Kir2.1 inward-rectifier potassium channel. AID 1672, 2009. HEK293-Kir2.1, FluxOR thallium flux fluorescence; stronger effect = lower value. Inward rectifier potassium channel 2 (Mus musculus), P35561. hit rate 0.85% among 310,000. B-score at 10 µM;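 active = fluorescence ratio B-score at or below minus 3 SD of library scores, with starting-brightness B-score within 2 SD, cut at about -4.2 in these data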;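 also: channel flux triggered by added potassium and thallium sulfate stimulus; B-score of peak minus minimum fluorescence over baseline after thallium stimulus; more negative B-score means stronger Kir2.1 block with less thallium influx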
TRPC6 activator: mouse TRPC6 channel activators, primary screen, cell-based, HEK293, membrane potential dye. HEK293-TRPC6 membrane potential dye fluorescence; stronger effect = higher value. B-score at 10 µM. hit rate 0.13% among 310,000;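 active = B-score of the integrated fluorescence ratio above library mean plus 3 SD, and starting fluorescence ratio within library mean plus 5 SD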;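 also: higher score means more depolarization so channel activation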
TRPC4 spec 2: mouse TRPC4 off-target activity of TRPC6 inhibitors, second screen. inhibition, % at 10 µM. shares compounds with TRPC6 inhibitor. HEK293 TRPC4/MOR, membrane potential dye fluorescence; channel activated by saturating DAMGO dose. hit rate 42% among 920;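 active = compounds whose fluorescence signal differed from control wells by over 3 SD, either direction, in both duplicate plates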
TRPC4 spec: mouse TRPC4 modulation by TRPC6 hits, confirmation, selectivity assay for TRPC6 inhibitor project, cell-based, HEK293 TRPC4/mu-opioid, membrane potential dye; shares compounds with TRPC6 inhibitor; membrane potential fluorescence; activity change, negative = inhibition, % at 10 µM; hit rate 61% among 920;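 active = rise or fall in signal beyond 3 SD of buffer-only wells in both replicate plates, either sign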;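 also: integrated kinetic ratio of fluorescence range over baseline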
HEK293 MPD ctr 2-1: nonspecific membrane potential effects, parental HEK293, confirmation, counter-screen for TRPC6 inhibitor project, cell-based, second counter screen. shares compounds with TRPC6 inhibitor. parental HEK293 membrane potential dye fluorescence; maximal acetylcholine challenge after compound addition. signal change vs control, % at 10 µM. hit rate 31% among 920. AID 2779, 2010;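 active = membrane potential signal moving either way by over 3 SD of the maximum-effect control, in both duplicate plates, meaning non-specific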
HEK293 MPD ctr-1: membrane potential modulation in parental HEK293, confirmation, counter-screen for TRPC6 inhibitor project, cell-based. membrane potential signal change, % at 10 µM. hit rate 60% among 920. parental HEK293 membrane potential dye fluorescence. shares compounds with TRPC6 inhibitor. AID 2780, 2010;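 active = membrane potential signal shifting up or down by more than 3 SD of buffer-only wells, on both duplicate plates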
HEK293 MPD ctr-2: parental HEK293 membrane potential modulation, confirmation, counter-screen for TRPC6 modulator project, cell-based; shares compounds with TRPC6 inhibitor; membrane potential dye fluorescence; membrane potential signal change, % at 10 µM; hit rate 51% among 2,400; AID 488924, 2010;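 active = membrane potential signal moves up or down beyond 5 SD from buffer-only wells, on both duplicate plates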
HEK293 MPD ctr 2-2: second counter-screen for TRPC6 modulators: effect in parental HEK293 cells | shares compounds with TRPC6 inhibitor | hit rate 14% among 2,400 | inhibition, % at 10 µM | membrane potential dye fluorescence; after compound, maximal acetylcholine stimulation | AID 488926;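 active = membrane potential signal drops by more than 5 SD from the mean control signal, in both duplicate plates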;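 also: plate controls were acetylcholine ECmax control wells for no effect and buffer only wells for full effect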
TRPC4 ctr mod: TRPC4 modulation by TRPC6 hit compounds, confirmation, selectivity assay for TRPC6 modulator project, cell-based, HEK293 TRPC4/mu-opioid, membrane potential dye, mouse | percent change from control (negative = decrease, positive = increase), % at 10 µM | AID 488927, 2010 | shares compounds with TRPC6 inhibitor | membrane potential fluorescence | hit rate 69% among 2,400;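 active = membrane potential signal moved up or down beyond 5 SD of buffer control wells, in both duplicate plates, actives on both sides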;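 also: plate controls were assay buffer wells for no effect and DAMGO maximal-effect wells for full effect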
TRPC4/MOR inh 2: second check of whether TRPC6 modulators also affect mouse TRPC4; shares compounds with TRPC6 inhibitor; HEK293 TRPC4/mu-opioid, membrane potential dye fluorescence; stimulated with maximal-effect DAMGO; inhibition, % at 10 µM; hit rate 55% among 2,400;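 active = drop in membrane potential signal beyond 5 SD of the control wells in both duplicate plates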;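 also: TRPC4 counter screen for TRPC6 hits run under conditions tuned for TRPC6 not TRPC4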
TRPC6 inh conf: mouse TRPC6 channel inhibitors, confirmation, HEK293 cells, membrane potential dye, duplicate | shares compounds with TRPC6 inhibitor | hit rate 43% among 3,300 | inhibition, % at 10 µM | ACh-evoked depolarization | AID 488960, 2010;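 active = fluorescence ratio falls more than 5 SD below the full-stimulation control mean, in both duplicate runs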;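 also: integrated fluorescence ratio of peak minus minimum over baseline after agonist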
TRPC6 act confirm: mouse TRPC6 channel activators, confirmation, HEK293 cells, membrane potential dye, duplicate. HEK293-TRPC6 membrane potential dye fluorescence, FDSS. hit rate 11% among 2,800. activation, % at 10 µM. shares compounds with TRPC6 inhibitor;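 active = ratio signal rise beyond 5 SD above unstimulated control wells' mean, seen in both duplicate runs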;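 also: plate controls were buffer EC0 wells for no effect and acetylcholine ECmax response for full effect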
* = called active by the depositor; i = inactive; / = not tested or not shown. Only some compounds are listed: those with a hit (about 2.9% of all), similar ones and a draw of the others.

SMILES	TRPC4 act	TRPC4 potent	TRPC4 block	TRPC6 inhibitor	Kir21 inh	TRPC6 activator	TRPC6 inh conf	TRPC6 act confirm	others
N=c1c2c3c(sc2ncn1N)CCC3	i	i	i	i	-1.5	i	/	/
COc1ccc(CCn2c(=N)c(C(=O)NCCN3CCOCC3)cc3c(=O)n4ccccc4nc32)cc1OC	i	i	i	-5.6*	0.66	i	64%*	/	HEK293 MPD ctr-2=152%*;HEK293 MPD ctr 2-2=109%*;TRPC4 ctr mod=54%*;TRPC4/MOR inh 2=44%*
Cc1ccc(S(=O)(=O)c2cc3c(=O)n4ccccc4nc3n(CCCN3CCOCC3)c2=N)cc1C	i	i	i	-6.2*	0.35	i	66%*	i	HEK293 MPD ctr-2=-250%*;HEK293 MPD ctr 2-2=66%*;TRPC4 ctr mod=-52%*;TRPC4/MOR inh 2=80%*
CC(C)Cn1c(=O)c(C(=O)Nc2ccncc2)c(O)c2ccccc21	i	i	i	-12*	0.91	i	84%*	i	TRPC4 spec 2=i;TRPC4 spec=-15%*;HEK293 MPD ctr 2-1=-84%*;HEK293 MPD ctr-1=i
Cc1cccc(OCCOC(=O)c2c(-c3ccccc3)noc2C)c1	i	i	i	i	2.1	i	/	/
CCOC(=O)c1cnn(-c2ccc(Cl)cc2)c1C1CCN(C(=O)OC(C)(C)C)CC1	i	i	i	i	0.36	i	/	/
Cc1ccc2ncnc(NCCCN3CCOCC3)c2c1	i	i	i	i	-0.03	i	/	/
COC(=O)c1cccc(Oc2nc3c(c(=O)n(C)c(=O)n3C)n2C(C)C)c1	i	i	i	i	-0.94	i	/	/
CCCCCCN1C=CC=C/C1=C\C=C(C#N)C#N	i	i	i	i	-1.4	13*	i	102%*	HEK293 MPD ctr-2=253%*;HEK293 MPD ctr 2-2=i;TRPC4 ctr mod=75%*;TRPC4/MOR inh 2=i
N#Cc1nc(-c2cccc3ccccc23)oc1NCCN1CCCCC1	i	i	i	-7.6*	-4.9*	i	i	i	TRPC4 spec 2=i;TRPC4 spec=i;HEK293 MPD ctr 2-1=i;HEK293 MPD ctr-1=i
O=C(NCCN1CCOCC1)C(=O)c1c[nH]c2ccccc12	i	i	i	i	-0.14	i	/	/
COC(=O)C(C)Oc1cc(C)ccc1COc1ccc(-n2nc(C)n(C(F)F)c2=O)cc1 (stereo not drawn)	i	i	i	i	0.35	i	/	/
COc1ccc(C(=O)NNC(=S)NC(=O)c2ccc(Br)o2)cc1OC	i	i	i	i	1.4	i	/	/
COC(CNC(=O)c1ccc2c(c1)ncn2-c1ccc(F)cc1F)OC	i	i	i	-5*	2.1	i	i	/	HEK293 MPD ctr-2=i;HEK293 MPD ctr 2-2=i;TRPC4 ctr mod=40%*;TRPC4/MOR inh 2=72%*
COCCCN1C(=O)C2C(C(=O)Nc3cccc(Cl)c3)C3C=CC2(O3)C1C(=O)NC1CCCCC1 (stereo not drawn)	i	i	i	i	-0.4	i	/	/
COc1ccccc1-c1ocnc1C(=O)N1CCN(S(=O)(=O)c2ccc(NC(C)=O)cc2)CC1	i	i	i	i	0.29	i	/	/
CC(=O)OC(C)[C@H]1CC[C@H]2[C@@H]3CC[C@H]4C[C@@H](OC(C)=O)CC[C@]4(C)C3=CC[C@]12C (stereo partly drawn)	i	i	i	i	-0.03	i	/	/
C=CCOc1ccc2c(OC)c3ccoc3nc2c1OC	i	i	i	-11*	1.9	16*	52%*	86%*	HEK293 MPD ctr-2=i;HEK293 MPD ctr 2-2=i;TRPC4 ctr mod=18%*;TRPC4/MOR inh 2=i
C/C(=N\Nc1nc2ccccc2[nH]1)c1ccc2c(c1)OCCO2	i	i	i	-7.2*	-0.7	i	67%*	i	TRPC4 spec 2=41%*;TRPC4 spec=-24%*;HEK293 MPD ctr 2-1=i;HEK293 MPD ctr-1=-263%*
COC(=O)C1=NN(C(=O)c2ccc(C)cc2)C(O)(c2ccc(Cl)cc2)C1 (stereo not drawn)	102*	i	i	-6.6*	-0.43	34*	77%*	298%*	HEK293 MPD ctr-2=421%*;HEK293 MPD ctr 2-2=i;TRPC4 ctr mod=82%*;TRPC4/MOR inh 2=i
CCN(CC)S(=O)(=O)c1ccc2c(c1)c(=O)c(C(=O)NCCN(C)CCc1ccccc1)cn2C	i	i	i	-5.4*	0.91	i	i	i	HEK293 MPD ctr-2=-64%*;HEK293 MPD ctr 2-2=i;TRPC4 ctr mod=-17%*;TRPC4/MOR inh 2=63%*
